SENP8 block-1: blocks the human protease SENP8; purified SENP8, Z-RLRGG-aminoluciferin cleavage, luminescence; inhibition, % at 10 µM; Q96LD8; AID 2540; hit rate 1.2% among 330,000; in the data active means inhibition above about 50%
SENP7 inh: inhibitors of human SENP7 protease. recombinant SENP7, Z-RLRGG-aminoluciferin luminescence, 40 min. hit rate 1.5% among 330,000. inhibition, % at 5 µM. Q9BQF6;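 active means inhibition above about 50% at the single test dose, limit read from the data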;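 further: plate controls were DMSO with enzyme for no effect and no enzyme buffer wells for full effect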
Target sequence (Q9BQF6 706-1050 limits assumed): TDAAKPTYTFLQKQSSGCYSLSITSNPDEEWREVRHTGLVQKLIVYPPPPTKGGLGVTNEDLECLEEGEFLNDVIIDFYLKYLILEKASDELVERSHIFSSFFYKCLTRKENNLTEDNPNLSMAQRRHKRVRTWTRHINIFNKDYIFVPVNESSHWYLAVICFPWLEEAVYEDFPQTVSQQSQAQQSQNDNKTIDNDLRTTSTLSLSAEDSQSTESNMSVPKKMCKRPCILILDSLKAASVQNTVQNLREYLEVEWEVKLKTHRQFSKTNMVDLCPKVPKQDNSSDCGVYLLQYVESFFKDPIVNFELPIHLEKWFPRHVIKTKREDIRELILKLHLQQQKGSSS
SENP8 block-2: SENP8 (human) protease inhibition. Q96LD8. recombinant SENP8, Nedd8 substrate fluorescence. inhibition, % at 20 µM. hit rate 0.64% among 360,000. AID 602440; in the data active means inhibition mostly above about 40%, no sharp cut-off; inactive means mostly below about 27%
SENP6 block: SENP6 protease inhibition; Q9GZR1; Recombinant SENP6 catalytic domain, aminoluciferin luminescence; inhibition, % at 10 µM; hit rate 1.8% among 330,000; AID 2599;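 active means inhibition above about 50% at the single tested dose, limit read from the data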;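 further: plate controls were DMSO wells with enzyme for no effect and DMSO wells lacking enzyme for full effect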
Apaf-1 inh: inhibitors of human Apaf-1 apoptosome; O14727; reconstituted apoptosome caspase-3 activity, DEVD-Rh110 fluorescence; inhibition, % at 20 µM; hit rate 0.71% among 330,000; AID 489030; active means inhibition of at least 40% at 20 µM;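 further: plate controls were DMSO wells for no effect and DEVD-CHO caspase inhibitor wells for full effect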
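Material: cell-free apoptosome with Apaf-1, procaspase-3 and caspase-9; Buffer or medium: Hepes pH 7.5 with detergent and BSA; Reagent: cytochrome c trigger plus (Z-DEVD)2-Rh110 caspase-3 substrate; Times: compound with Apaf-1, dATP, procaspase-3 30 min, then 50 min reaction, room temperature; Technique: Rh110 fluorescence intensity.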
UBC13 inh: human UBC13 polyubiquitination inhibition | P61088 | UBC13 polyubiquitin chain formation, TR-FRET | hit rate 0.47% among 330,000 | inhibition, % at 20 µM; in the data active means inhibition above about 45%, passing the limit was not always enough
SENP8 inh conf: confirmation of human SENP8 protease inhibitors. purified SENP8, Nedd8-AMC/pro-Nedd8 cleavage fluorescence, 30 min. hit rate 15% among 1,400. shares compounds with SENP8 block-2. inhibition, % at 25 µM; in the data active means inhibition mostly above about 39%, no sharp cut-off; inactive means mostly below about 34%
Active calls of the source: *; / = not tested or not shown. Sampled rows, rich in hits. Any-hit rate of the full collection: about 3%.

SMILES	SENP8 block-1	SENP7 inh	SENP8 block-2	SENP6 block	Apaf-1 inh	UBC13 inh	SENP8 inh conf
Cc1ccccc1NS(=O)(=O)c1ccc2c(c1)CCC(=O)N2	/	/	18	/	/	/	/
CC1ON=C(c2ccccn2)N(Cc2ccc3c(c2)OCO3)C1=O (stereo not drawn)	/	/	5	/	/	/	/
Cc1[nH]nc(N2CCCCC2)c1[N+](=O)[O-]	1	5	44*	-5	-6	4	6
Cc1[nH]c2ccccc2c1C(=O)C(=O)NCc1nnnn1-c1ccc(F)c(F)c1	/	/	13	/	/	/	/
Nc1scc2c(C(=O)O)nn(-c3ccccc3)c(=O)c12	12	6	40*	-17	-2	-7	20
C[C@@H]1CN([C@H](C)CO)S(=O)(=O)c2ccc(C3=CCCCC3)cc2O[C@H]1CN(C)C(=O)Cc1cccnc1	/	/	21	/	/	/	/
S=C(Nc1ccccc1)Nc1ccccn1	/	/	11	/	/	/	/
CCSc1nnc(NC(NC(=O)c2ccco2)(C(F)(F)F)C(F)(F)F)s1	3	-1	41*	11	-5	3	28
O=c1cc(-c2ccc(O)cc2)oc2cc(O)c([C@@H]3O[C@H](CO)[C@@H](O)[C@H](O)[C@H]3O)c(O)c12	-2	6	45*	-20	-8	8	10
C[C@H]1CN([C@@H](C)CO)C(=O)CCCn2nncc2CO[C@@H]1CN(C)C(=O)c1ccc(N2CCN(C)CC2)cc1	/	/	50*	/	/	/	0
